Results reported in ChEMBL document CHEMBL5058577, “EUbOPEN Chemogenomics Library 2 (Multiplex)” (2022).

Test system: Fibroblast
Assay: Multiplex assay against human fibroblast
Type: toxicity, cell-based
In short: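 Live cells carried four stains from seeding: Hoechst33342, BioTracker Green Microtubule Cytoskeleton Dye, MitoTracker Red and Annexin V Alexa Fluor 680. They were imaged on a CQ1 microscope at 37°C and 5% CO2 after compound addition. Using CellPathfinder machine-learning gating, cells were split into Hoechst high-intensity objects or normal cells, normal cells into healthy, pyknosed or fragmented nuclei, and pyknosed cells into mitotic or apoptotic; tubulin, mitochondrial-mass and membrane-permeability phenotypes are per cents of healthy-nucleus cells.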

[1] = 12 h, 1 µM, compound concentration 1 uM, replicate 1
[2] = 12 h, 1 µM, compound concentration 1 uM, replicate 2
[3] = 12 h, 10 µM, compound concentration 10 uM, replicate 1
[4] = 12 h, 10 µM, compound concentration 10 uM, replicate 2
[5] = 24 h, 1 µM, compound concentration 1 uM, replicate 1
[6] = 24 h, 1 µM, compound concentration 1 uM, replicate 2
[7] = 24 h, 10 µM, compound concentration 10 uM, replicate 1
[8] = 24 h, 10 µM, compound concentration 10 uM, replicate 2
[9] = 48 h, 1 µM, compound concentration 1 uM, replicate 1
[10] = 48 h, 1 µM, compound concentration 1 uM, replicate 2
[11] = 48 h, 10 µM, compound concentration 10 uM, replicate 1
[12] = 48 h, 10 µM, compound concentration 10 uM, replicate 2

N#Cc1cc(F)cc(-c2nc(-c3ccc(F)cn3)no2)c1
Population Apoptotic (%) [1]: 28% | Population Fragmented Nuclei (%) [1]: 21% | Population Healthy Nuclei (%) [1]: 63% | Population Hoechst High Intensity Objects (%) [1]: 0% | Population Membrane Permeable-Phenotype (%) [1]: 2% | Population Mitochondria Different-Phenotype (%) [1]: 5% | Population Mitotic Cells (%) [1]: 71% | Population Normal (%) [1]: 100% | Population Pyknosed Nuclei (%) [1]: 15% | Population Tubulin-Different-Phenotype (%) [1]: 22% | Total Cell Count [1]: 136 | Population Apoptotic (%) [2]: 38% | Population Fragmented Nuclei (%) [2]: 32% | Population Healthy Nuclei (%) [2]: 37% | Population Hoechst High Intensity Objects (%) [2]: 6% | Population Membrane Permeable-Phenotype (%) [2]: 15% | Population Mitochondria Different-Phenotype (%) [2]: 6% | Population Mitotic Cells (%) [2]: 61% | Population Normal (%) [2]: 93% | Population Pyknosed Nuclei (%) [2]: 29% | Population Tubulin-Different-Phenotype (%) [2]: 48% | Total Cell Count [2]: 93 | Population Apoptotic (%) [3]: 48% | Population Fragmented Nuclei (%) [3]: 15% | Population Healthy Nuclei (%) [3]: 67% | Population Hoechst High Intensity Objects (%) [3]: 1% | Population Membrane Permeable-Phenotype (%) [3]: 2% | Population Mitochondria Different-Phenotype (%) [3]: 5% | Population Mitotic Cells (%) [3]: 51% | Population Normal (%) [3]: 98% | Population Pyknosed Nuclei (%) [3]: 17% | Population Tubulin-Different-Phenotype (%) [3]: 23% | Total Cell Count [3]: 179 | Population Apoptotic (%) [4]: 28% | Population Fragmented Nuclei (%) [4]: 42% | Population Healthy Nuclei (%) [4]: 32% | Population Hoechst High Intensity Objects (%) [4]: 8% | Population Membrane Permeable-Phenotype (%) [4]: 9% | Population Mitochondria Different-Phenotype (%) [4]: 12% | Population Mitotic Cells (%) [4]: 72% | Population Normal (%) [4]: 91% | Population Pyknosed Nuclei (%) [4]: 24% | Population Tubulin-Different-Phenotype (%) [4]: 36% | Total Cell Count [4]: 110 | Population Apoptotic (%) [5]: 40% | Population Fragmented Nuclei (%) [5]: 19% | Population Healthy Nuclei (%) [5]: 68% | Population Hoechst High Intensity Objects (%) [5]: 2% | Population Membrane Permeable-Phenotype (%) [5]: 1% | Population Mitochondria Different-Phenotype (%) [5]: 3% | Population Mitotic Cells (%) [5]: 60% | Population Normal (%) [5]: 97% | Population Pyknosed Nuclei (%) [5]: 11% | Population Tubulin-Different-Phenotype (%) [5]: 18% | Total Cell Count [5]: 131 | Population Apoptotic (%) [6]: 27% | Population Fragmented Nuclei (%) [6]: 39% | Population Healthy Nuclei (%) [6]: 38% | Population Hoechst High Intensity Objects (%) [6]: 7% | Population Membrane Permeable-Phenotype (%) [6]: 12% | Population Mitotic Cells (%) [6]: 72% | Population Normal (%) [6]: 92% | Population Pyknosed Nuclei (%) [6]: 22% | Population Tubulin-Different-Phenotype (%) [6]: 58% | Total Cell Count [6]: 88 | Population Apoptotic (%) [7]: 70% | Population Fragmented Nuclei (%) [7]: 12% | Population Healthy Nuclei (%) [7]: 70% | Population Hoechst High Intensity Objects (%) [7]: 4% | Population Membrane Permeable-Phenotype (%) [7]: 0% | Population Mitochondria Different-Phenotype (%) [7]: 6% | Population Mitotic Cells (%) [7]: 29% | Population Normal (%) [7]: 95% | Population Pyknosed Nuclei (%) [7]: 16% | Population Tubulin-Different-Phenotype (%) [7]: 22% | Total Cell Count [7]: 170 | Population Apoptotic (%) [8]: 35% | Population Fragmented Nuclei (%) [8]: 47% | Population Healthy Nuclei (%) [8]: 33% | Population Hoechst High Intensity Objects (%) [8]: 11% | Population Membrane Permeable-Phenotype (%) [8]: 5% | Population Mitochondria Different-Phenotype (%) [8]: 11% | Population Mitotic Cells (%) [8]: 65% | Population Normal (%) [8]: 88% | Population Pyknosed Nuclei (%) [8]: 18% | Population Tubulin-Different-Phenotype (%) [8]: 41% | Total Cell Count [8]: 120 | Population Apoptotic (%) [9]: 61% | Population Fragmented Nuclei (%) [9]: 21% | Population Healthy Nuclei (%) [9]: 68% | Population Hoechst High Intensity Objects (%) [9]: 1% | Population Membrane Permeable-Phenotype (%) [9]: 0% | Population Mitochondria Different-Phenotype (%) [9]: 3% | Population Mitotic Cells (%) [9]: 38% | Population Normal (%) [9]: 98% | Population Pyknosed Nuclei (%) [9]: 9% | Population Tubulin-Different-Phenotype (%) [9]: 23% | Total Cell Count [9]: 137 | Population Apoptotic (%) [10]: 50% | Population Fragmented Nuclei (%) [10]: 45% | Population Healthy Nuclei (%) [10]: 32% | Population Hoechst High Intensity Objects (%) [10]: 5% | Population Membrane Permeable-Phenotype (%) [10]: 3% | Population Mitochondria Different-Phenotype (%) [10]: 7% | Population Mitotic Cells (%) [10]: 50% | Population Normal (%) [10]: 94% | Population Pyknosed Nuclei (%) [10]: 22% | Population Tubulin-Different-Phenotype (%) [10]: 57% | Total Cell Count [10]: 85 | Population Apoptotic (%) [11]: 84% | Population Fragmented Nuclei (%) [11]: 20% | Population Healthy Nuclei (%) [11]: 63% | Population Hoechst High Intensity Objects (%) [11]: 7% | Population Membrane Permeable-Phenotype (%) [11]: 0% | Population Mitochondria Different-Phenotype (%) [11]: 11% | Population Mitotic Cells (%) [11]: 16% | Population Normal (%) [11]: 92% | Population Pyknosed Nuclei (%) [11]: 16% | Population Tubulin-Different-Phenotype (%) [11]: 28% | Total Cell Count [11]: 162 | Population Apoptotic (%) [12]: 50% | Population Fragmented Nuclei (%) [12]: 44% | Population Healthy Nuclei (%) [12]: 38% | Population Hoechst High Intensity Objects (%) [12]: 5% | Population Membrane Permeable-Phenotype (%) [12]: 15% | Population Mitochondria Different-Phenotype (%) [12]: 5% | Population Mitotic Cells (%) [12]: 50% | Population Normal (%) [12]: 94% | Population Pyknosed Nuclei (%) [12]: 17% | Population Tubulin-Different-Phenotype (%) [12]: 50% | Total Cell Count [12]: 110
